The source of these data is ChEMBL document CHEMBL1132197, “Stereospecific synthesis, structure-activity relationship, and oral bioavailability of tetrahydropyrimidin-2-one HIV protease inhibitors” (J Med Chem, 1999).

Structures are written as SMILES.

The target in test [1] is Human immunodeficiency virus type 1 protease (Human immunodeficiency virus 1, UniProt Q72874). Nature of the test: Inhibition constant of HIV protease inhibitors. The method in brief: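 HIV protease (HIVPR) inhibition constant was determined by monitoring cleavage of a fluorescent peptide substrate, with products separated and quantified by HPLC.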
Another test deals with MT2. Nature of the test: Antiviral activity by measuring its effect on the accumulation of viral RNA transcripts on infection of MT-2 cells with HIV-1 RF. It counts as functional. The note with it: Homo sapiens. The method in brief:
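Viral RNA transcript accumulation read 3 days after HIV-1 RF infection of MT-2 cells. IC90 is the concentration cutting viral RNA by 90% versus an untreated infected culture. TC50 came from MTT dye reduction in uninfected MT-2 cultures grown 3 days with compound.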

`N/C(=N\O)c1cccc(CN2C(=O)N3C(Cc4ccccc4)[C@@H]3[C@@H](O)[C@H]2Cc2ccccc2)c1` (stereo partly specified): the Ki (commonly a dissociation constant, usually derived from enzyme kinetics or from competition with a known ligand) in test [1] was determined as 12 nM.

On to `N#Cc1cccc(CN2C(=O)N3C(Cc4ccccc4)[C@@H]3[C@@H](O)[C@H]2Cc2ccccc2)c1` (stereo partly specified), for which affinity in test [1] was put at a Ki of 2400 nM.

`N#Cc1cc(CN2C(=O)N(Cc3ccccc3)[C@H](Cc3ccccc3)[C@H](O)[C@H]2CCc2ccccc2)ccc1F` had a Ki in test [1] of 33 nM.

Take `Nc1[nH]nc2ccc(CN3C(=O)N(Cc4ccc5n[nH]c(N)c5c4)[C@H](Cc4ccccc4)[C@H](O)[C@H]3CCc3ccccc3)cc12`: the Ki in test [1] was 0.03 nM. For the same compound, the IC90 (in general, the point of the concentration-response curve where the effect stands at 90%) in the test with MT2 turned out to be 383 nM.

`NC(=O)c1cc(CN2C(=O)N[C@H](CCc3ccccc3)[C@@H](O)[C@H]2Cc2ccccc2)ccc1F` gave a Ki in test [1] of 14 nM.

Turning to `Nc1cccc(CN2C(=O)N[C@H](CCc3ccccc3)[C@@H](O)[C@H]2Cc2ccccc2)c1`, in test [1], the inhibitory constant (Ki) was found to be 6.2 nM. In addition, it took 4330 nM to reach the 90% level in the test on MT2 (IC90).

Turning to `O=C1N[C@H](CCc2ccccc2)[C@@H](O)[C@@H](Cc2ccccc2)N1Cc1ccc2[nH]ncc2c1`, the affinity in test [1] corresponds to a Ki of 1.2 nM. The compound further showed an IC90 in the test with MT2 of 590 nM.

Regarding `N#Cc1cc(CN2C(=O)N(Cc3ccccc3)[C@H](CCc3ccccc3)[C@@H](O)[C@H]2Cc2ccccc2)ccc1F`, the Ki in test [1] was determined as 40 nM.

On to `O=C1N(Cc2cccc(CO)c2)[C@H]([C@@H](Br)Cc2ccccc2)[C@@H](O)[C@@H](Cc2ccccc2)N1Cc1cccc(CO)c1`, for which, in test [1], the Ki was found to be 11 nM. In the test on MT2, this compound gave a concentration for an effect of 90% (IC90) of 2100 nM.

In the test on MT2, `Nc1cc(CN2C(=O)N(Cc3ccc(F)c(N)c3)[C@H](Cc3ccccc3)[C@H](O)[C@H]2CCc2ccccc2)ccc1F` returned an IC90 of 36 nM.

For `Cc1n[nH]c2ccc(CN3C(=O)N(Cc4ccc5[nH]nc(C)c5c4)[C@H](Cc4ccccc4)[C@H](O)[C@H]3CCc3ccccc3)cc12`, in test [1], the Ki is 0.1 nM. The compound also displayed a 90% effect concentration (IC90) in the test on MT2 of 18 nM.

For `[N-]=[N+]=N[C@@H](Cc1ccccc1)[C@@H]1[C@@H](O)[C@@H](Cc2ccccc2)N(Cc2ccc3ccccc3c2)C(=O)N1Cc1ccc2ccccc2c1`, in test [1], affinity was put at a Ki of 330 nM.

Take `N/C(=N\O)c1cccc(CN2C(=O)N(CC3CC3)[C@H](CCc3ccccc3)[C@@H](O)[C@H]2Cc2ccccc2)c1`: the affinity in test [1], expressed as Ki, was 0.48 nM. Besides, the IC90 with MT2 was determined as 36 nM.

`Nc1cccc(CN2C(=O)N(Cc3ccc4[nH]ncc4c3)[C@H](Cc3ccccc3)[C@H](O)[C@H]2CCc2ccccc2)c1` came in with an inhibitory constant (Ki) in test [1] of 0.08 nM. In the test with MT2, this compound came in with an IC90 of 13 nM.

Take `NC(=O)c1cccc(CN2C(=O)N[C@H](CCc3ccccc3)[C@@H](O)[C@H]2Cc2ccccc2)c1`: the Ki in test [1] turned out to be 5.6 nM.

For the compound `N#Cc1cc(CN2C(=O)N[C@H](CCc3ccccc3)[C@@H](O)[C@H]2Cc2ccccc2)ccc1F`, in test [1], affinity was put at a Ki of 110 nM. This Ki lies about 20-fold higher than the previous one.

`NC(=O)c1cccc(CN2C(=O)N(Cc3cccc(C(N)=O)c3)[C@H](Cc3ccc(F)cc3)[C@H](O)[C@H]2CCc2ccc(F)cc2)c1` had a Ki in test [1] of 0.31 nM. In the test on MT2, this compound gave an IC90 of 35 nM.

`N#Cc1cccc(CN2C(=O)N(Cc3cccc(N)c3)[C@H](Cc3ccccc3)[C@H](O)[C@H]2CCc2ccccc2)c1` came in with a Ki in test [1] of 1.6 nM. In the test with MT2, this compound had an IC90 of 565 nM.

With `Cc1n[nH]c2ccc(CN3C(=O)N(Cc4cccc(N)c4)[C@H](Cc4ccccc4)[C@H](O)[C@H]3CCc3ccccc3)cc12`, the Ki in test [1] amounted to 0.13 nM. In addition, the IC90 in the test with MT2 worked out at 32 nM.

Take `N/C(=N\O)c1cc(CN2C(=O)N[C@H](CCc3ccccc3)[C@@H](O)[C@H]2Cc2ccccc2)ccc1F`: the Ki in test [1] was found to be 1.4 nM. Moreover, the 90% effect level with MT2 (IC90) was put at 3780 nM.

Consider `CNc1cccc(CN2C(=O)N(Cc3cccc(NC)c3)[C@H](Cc3ccccc3)[C@H](O)[C@H]2CCc2ccccc2)c1`, for which, in the test on MT2, the IC90 worked out at 328 nM. This counts as sub-micromolar.

`O=C(O)c1cccc(CN2C(=O)N(Cc3cccc(C(=O)O)c3)[C@H](Cc3ccccc3)[C@H](O)[C@H]2CCc2ccccc2)c1`: the Ki in test [1] turned out to be 0.87 nM.

The compound `O=C1N[C@H](Cc2ccccc2)[C@H](O)[C@H]2C(Cc3ccccc3)N12` (stereo partly specified) returned a Ki in test [1] of 3000 nM.

As to `N#Cc1cccc(CN2C(=O)N(Cc3cccc(C#N)c3)[C@H](Cc3ccc(F)cc3)[C@H](O)[C@H]2CCc2ccc(F)cc2)c1`, the inhibitory constant (Ki) in test [1] is 14 nM. For the same compound, in the test on MT2, the IC90 came out at 1560 nM.

For the compound `NC(=O)c1cccc(CN2C(=O)N(Cc3cccc(N)c3)[C@H](Cc3ccccc3)[C@H](O)[C@H]2CCc2ccccc2)c1`, in test [1], the Ki was 0.06 nM. Further, the IC90 in the test with MT2 came out at 24 nM.

As for `N#Cc1cccc(CN2C(=O)N[C@H](CCc3ccccc3)[C@@H](O)[C@H]2Cc2ccccc2)c1`, the Ki in test [1] worked out at 15 nM.

With `O=C1N(CC2CC2)[C@H](CCc2ccccc2)[C@@H](O)[C@@H](Cc2ccccc2)N1CC1CC1`, the inhibitory constant (Ki) in test [1] was found to be 9.8 nM.

In turn, `O=C1N(CC2CC2)[C@H]([C@@H](O)Cc2ccccc2)[C@@H](O)[C@@H](Cc2ccccc2)N1CC1CC1` displayed a Ki in test [1] of 410 nM.

As for `O=C(Nc1nccs1)c1cccc(CN2C(=O)N(Cc3cccc(C(=O)Nc4nccs4)c3)[C@H](Cc3ccccc3)[C@H](O)[C@H]2CCc2ccccc2)c1`, in test [1], affinity was put at a Ki of 0.03 nM. In the test on MT2, this compound yielded an IC90 of 31 nM.

In the case of `Nc1cccc(CN2C(=O)N(Cc3ccc4[nH]ncc4c3)[C@H](CCc3ccccc3)[C@@H](O)[C@H]2Cc2ccccc2)c1`, the Ki in test [1] worked out at 0.1 nM. This compound had an IC90 in the test on MT2 of 16 nM.

`N#Cc1cccc(CN2C(=O)N(Cc3cccc(C#N)c3)[C@H](Cc3ccccc3)[C@H](O)[C@H]2CCc2ccccc2)c1`: in the test on MT2, it took 1600 nM to reach the 90% level (IC90). In other words, the single-digit micromolar range.

`Nc1[nH]nc2ccc(CN3C(=O)N(Cc4ccccc4)[C@H](CCc4ccccc4)[C@@H](O)[C@H]3Cc3ccccc3)cc12`: the Ki in test [1] was 0.28 nM. The same compound registered an IC90 with MT2 of 126 nM.

Compound `NC(=O)c1cccc(CN2C(=O)N(Cc3cccc(C(N)=O)c3)[C@H](Cc3ccccc3)[C@H](O)[C@H]2CCc2ccccc2)c1` displayed a Ki in test [1] of 0.09 nM.

For `NC(=O)c1cccc(CN2C(=O)N3C(Cc4ccccc4)[C@@H]3[C@@H](O)[C@H]2Cc2ccccc2)c1` (stereo partly specified), the affinity in test [1], expressed as Ki, was 320 nM.

Compound `O=C1[C@@H](CCc2ccccc2)N(Cc2ccccc2)C(=O)N(Cc2ccccc2)[C@@H]1Cc1ccccc1` returned a Ki in test [1] of 1500 nM.

As to `O=C1N(Cc2ccccc2)[C@H](/C=C/c2ccccc2)[C@@H](O)[C@@H](Cc2ccccc2)N1Cc1ccccc1`, the affinity in test [1], expressed as Ki, was 460 nM.

With `NC(=O)c1cc(CN2C(=O)N(Cc3ccc(F)c(C(N)=O)c3)[C@H](Cc3ccccc3)[C@H](O)[C@H]2CCc2ccccc2)ccc1F`, the 90% effect level in the test with MT2 (IC90) was put at 490 nM.

In the test with MT2, `Nc1ccc(CN2C(=O)N(Cc3ccc(N)c(F)c3)[C@H](Cc3ccccc3)[C@H](O)[C@H]2CCc2ccccc2)cc1F` yielded an IC90 of 539 nM. The IC90 values of the last two compounds are within 1.5-fold of each other.

`O=C1N(Cc2ccccc2)C[C@@H](O)[C@@H](Cc2ccccc2)N1Cc1ccccc1` returned a Ki in test [1] of 2400 nM.

`O=C1N(Cc2ccccc2)[C@H]([C@@H](Br)Cc2ccccc2)[C@@H](O)[C@@H](Cc2ccccc2)N1Cc1ccccc1` came in with a Ki in test [1] of 185 nM.

In the case of `O=C1N[C@H](Cc2ccccc2)[C@H](O)[C@@H](CCc2ccccc2)N1Cc1ccc2[nH]ncc2c1`, in test [1], the affinity corresponds to a Ki of 44 nM. Compared with the last compound, the Ki is about 4.2-fold lower.

Regarding `O=C1N(Cc2ccc3ccccc3c2)[C@H](/C=C/c2ccccc2)[C@@H](O)[C@@H](Cc2ccccc2)N1Cc1ccc2ccccc2c1`, the Ki in test [1] turned out to be 280 nM.

The compound `O=C1N(Cc2ccccc2)[C@H](CCc2ccccc2)[C@@H](O)[C@@H](Cc2ccccc2)N1Cc1ccccc1` showed an IC90 in the test on MT2 of 2800 nM. This lies in the single-digit micromolar range.

`N#Cc1cc(CN2C(=O)N(Cc3ccc(F)c(C#N)c3)[C@H](Cc3ccccc3)[C@H](O)[C@H]2CCc2ccccc2)ccc1F` returned a Ki in test [1] of 230 nM.

Take `Nc1cccc(CN2C(=O)N[C@H](Cc3ccccc3)[C@H](O)[C@H]2CCc2ccccc2)c1`: affinity in test [1] was put at a Ki of 157 nM.
